Screening data deposited in PubChem by Sanford-Burnham Center for Chemical Genomics.
In the library only some 1.5% were active in any assay of this set; here they are far more common.
EBI2 antag: EBI2 (human) antagonism; hit rate 0.81% among 360,000; P32249; inhibition, % at 5 µM; AID 651636; EBI2 beta-arrestin recruitment, luminescence, 7a,25-OHC stimulated; in the data active = inhibition above about 38%;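 also: enzyme fragment complementation signal reports receptor beta-arrestin coupling in cells; 0% = agonist plus DMSO wells and 100% = wells without agonist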
CXCR6 inh: inhibitors of human CXCR6 receptor; O00574; CHO-K1 PathHunter CXCR6 beta-arrestin, luminescence; inhibition, % at 20 µM; hit rate 0.36% among 360,000; AID 602244; in the data active = inhibition above about 34%, passing the limit was not always enough;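 also: antagonist mode with CXCL16 agonist at 10 nM final; 0% = 10 nM CXCL16 with DMSO and 100% = unstimulated wells without agonist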
APJ antagonist: antagonists of human APJ apelin receptor; CHO-K1 APJ beta-arrestin complementation, luminescence; inhibition, % at 20 µM; hit rate 0.32% among 330,000;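 active = inhibition above about 40% at 20 µM, limit read from the data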;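 also: cells challenged with 10 nM apelin-13 agonist together with compound; plate controls were apelin-13 plus DMSO wells for no effect and DMSO wells lacking apelin-13 for full effect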
Target sequence (P35414 whole entry, looked up): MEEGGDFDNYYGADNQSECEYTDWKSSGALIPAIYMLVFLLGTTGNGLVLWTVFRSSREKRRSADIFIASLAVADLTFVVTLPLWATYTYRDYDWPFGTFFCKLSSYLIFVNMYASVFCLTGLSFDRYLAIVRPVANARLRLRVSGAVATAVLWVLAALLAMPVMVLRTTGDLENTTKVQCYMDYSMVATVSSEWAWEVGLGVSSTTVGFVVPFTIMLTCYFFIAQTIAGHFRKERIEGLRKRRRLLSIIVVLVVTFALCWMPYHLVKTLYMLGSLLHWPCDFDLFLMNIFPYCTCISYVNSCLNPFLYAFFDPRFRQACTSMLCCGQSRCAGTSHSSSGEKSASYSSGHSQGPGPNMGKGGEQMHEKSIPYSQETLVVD
CCR6 antag: CCR6 (human) receptor antagonism | CHO-K1 CCR6 PathHunter beta-arrestin, luminescence, CCL20-stimulated | inhibition, % at 20 µM | hit rate 0.49% among 340,000;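 active = compounds whose inhibition of the agonist-driven luminescence signal at 20 µM reaches about 50%, limit read from the data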;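 also: cells stimulated with CCL20 at 14 nM final; plate controls were DMSO with CCL20 for no effect and DMSO without agonist for full effect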
APJ agonist: agonists of human APJ apelin receptor | activation, % at 20 µM | CHO-K1 APJ PathHunter beta-arrestin, luminescence; 0% DMSO wells, 100% apelin | hit rate 0.11% among 330,000 | P35414;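 active = activation more than six SD over the plate average, tested at 20 µM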;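 also: 0% = DMSO alone and 100% = apelin-13 at 10 nM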
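assay system = CHO-K1 APJ beta-arrestin complementation cell line | input = cell density 1000 per well | dosing = compound 20 µM once, DMSO 1% | timing = compound 90 min 25 °C, reagent 1 h | measured by = luminescence from split beta-galactosidase complementation, Galacton Star/Emerald II substrate | read-out basis = APJ agonist activity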
Active calls of the source: *; x = no result given.

SMILES	EBI2 antag	CXCR6 inh	APJ antagonist	CCR6 antag	APJ agonist
O=C1C=C(O)c2c(O)cccc2C1=O	x	x	-80.8	x	-4.2
Cc1cc(OCC(=O)NCCc2cccc(F)c2)c2c(C)cc(=O)oc2c1	-6.0	7.0	-0.8	13.8	-1.6
CN(C(=O)CSc1nc(-c2ccccc2)cn1N)C(c1ccccc1)c1ccccc1	36.3*	14.0	-20.5	-4.9	-4.9
C=C(CN(C)C)C(=O)c1ccc(OC2OC(COC(C)=O)C(OC(C)=O)C(OC(C)=O)C2OC(C)=O)cc1 (configuration not stated)	72.2*	89.6*	x	100.0*	x
O=C1NC[C@H](c2ccccc2)OC(=O)[C@H](Cc2ccc(F)cc2)CC/C=C/C[C@H]1CC(=O)N(CCO)Cc1ccccc1	-25.4	48.4*	x	33.0	x
Cc1ccnc(NC(=O)CNC(=O)c2sc3ccccc3c2Cl)c1	-2.6	0.4	17.5	-14.0	-1.2
CC(=O)OCCCNc1cc(Sc2ccc(Cl)cc2)c2nonc2c1[N+](=O)[O-]	68.0*	92.1*	x	104.5*	x
CCN(C(=O)COC(=O)c1ccc2c(c1)OCO2)c1ccc(F)cc1	4.5	5.1	14.9	13.8	-8.1
COc1ccc(C(=O)/C=C/C(=O)N(CC(=O)NC2CCCCC2)Cc2ccccc2)c(O)c1	16.1	71.0*	x	97.4*	x
O=C(NC(=S)N1CCN(c2ccc(Cl)cc2[N+](=O)[O-])CC1)c1ccco1	-16.0	20.8	14.2	16.9	-6.0
O=C(N/N=C/c1ccccc1)c1sccc1OCc1ccc(F)cc1	-2.8	5.2	17.4	-18.8	-1.2
CC(C)CC1(C)NC(=O)N(CC(=O)Nc2cccc(S(=O)(=O)N(C)c3ccccc3)c2)C1=O (configuration not stated)	-17.9	1.1	-4.1	5.1	-0.1
COc1cccc(NC(=O)c2ccc(OC(F)(F)F)cc2)c1	43.9*	-2.4	-12.3	16.8	1.7
COc1cc2[nH]c(C(=O)Nc3ccc(F)cc3)cc2c(OC)c1OC	1.9	-7.4	-3.0	x	-4.0
C=CCN1C=C/C(=C\C=C(C#N)C#N)c2ccccc21	26.2	45.5*	70.1*	73.6*	-15.5
COC(=O)c1cn(C(=O)c2cc(Br)ccc2Cl)c2ccccc12	-9.4	7.2	11.9	8.9	1.6
Cc1cc(/C=C(\C#N)C(=O)NCc2cccs2)c(C)n1-c1ccccc1F	51.1*	6.9	10.8	6.8	-5.4
NS(=O)(=O)c1ccc(Nc2ccc([N+](=O)[O-])c3nonc23)cc1	4.8	31.2	35.4	63.5*	-6.0
Cc1ccc(C(=C2C3C=CC2C2C(=O)NC(=O)C32)c2ccc(C)cc2)cc1 (configuration not stated)	9.3	-5.1	6.5	53.8*	-2.3
O=C(N/N=C\c1cc(Cl)ccc1O)c1ccc(S(=O)(=O)N2CCCCC2)cc1	48.7*	-5.0	-12.8	16.4	0.9
CCCN(CCC)C(=O)c1cc([N+](=O)[O-])cc2c1-c1ccc([N+](=O)[O-])cc1C2=C(C#N)C#N	x	x	10.6	66.1*	5.1
COc1ccc(NC(=O)c2cc(S(=O)(=O)N3CCc4ccccc43)cn2C)c(OC)c1	66.3*	-4.2	6.3	8.8	1.9
COc1ccc2[nH]c(=O)cc(C(=O)O)c2c1	-6.9	-0.5	-4.0	5.8	-0.3
N#C/C(=C\c1ccc(O)c([N+](=O)[O-])c1)c1nc2ccccc2s1	8.6	34.2	x	46.2	x
CCCCNc1c(-c2ccc(-c3ccc(C(C)=O)cc3)c(OC)c2)nc2cnccn12	49.2*	-4.1	-12.0	15.8	0.5
SMILES	EBI2 antag	CXCR6 inh	APJ antagonist	CCR6 antag	APJ agonist
CN1C2C=C(N(CCc3c[nH]c4ccccc34)C(=O)c3ccc(Cl)cc3)CC1CC2 (configuration not stated)	60.9*	3.9	4.5	23.8	0.3
Cn1c(N)c(C(=O)c2cc(-c3ccccn3)nc3ccccc23)c(=O)[nH]c1=O	-0.5	4.3	55.7*	-1.1	4.2
CCN1CCN(C(=O)/C=C/c2ccc(OC)c(OC)c2)CC1	-0.8	0.1	-20.5	4.5	0.6
Cn1c(NCC(O)CO)nc2c1c(=O)n(Cc1ccc(Cl)c(Cl)c1)c(=O)n2C (configuration not stated)	2.7	1.9	3.0	-3.3	1.1
CC1Nc2ncnc(N3CCOCC3)c2N(Cc2ccccc2)C1=O (configuration not stated)	-1.1	8.2	-32.2	0.0	-2.9
Clc1ccc(/C=C/c2nc3ccccc3[nH]2)c(Cl)c1	15.1	-17.6	-26.6	-6.7	4.0
CCOC(=O)CNC(=O)CSc1cc(C)nc2ccc(OC)cc12	-14.1	-3.7	-4.4	-3.0	-1.6
